LGR2 inh: inhibitors of bursicon-induced LGR2 CRE-luciferase signal, primary screen, cell-based, HEK293, CRE-luciferase reporter, bursicon stimulation | Drosophila bursicon receptor LGR2 (rickets) | bursicon-stimulated, 4 h | inhibition, % at 9.99 µM | 0.35% of 380,000 active | AID 720647, 2013;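 active = drop in luminescence signal, shown as inhibition above about 50% in the replicate tests, limit read from the data, passing the limit was not always enough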;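 also: agonist challenge used bursicon conditioned medium at about half maximal strength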
TWEAK-Fn14 inh: inhibitors of TWEAK-Fn14 signaling, primary screen, luciferase reporter cells, uHTS; TWEAK-stimulated Fn14 reporter cells, luciferase luminescence, 8 h; inhibition, % at 10 µM; 2% of 360,000 active; in the data active = inhibition above about 50%
Xi reactivation: activators of inactive X chromosome reactivation, primary screen, imaging, XiGFP fibroblasts, GFP high-content imaging, set 2. activation, % at 7.58 µM. AID 743238, 2013. XiGFP mouse fibroblasts, % GFP-positive cells imaging, 3 d; cells co-treated with 5-aza-dC sensitizer; scaled so ellipticine positive control = 100%. 0.055% of 360,000 active;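 active = mean normalized replicate activation at least 10% and every replicate at or above 10%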;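 also: 0% = median of on-plate neutral control wells and 100% = ellipticine 6 µM median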
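assay system = SV40-immortalized XiGFP fibroblast cells, line 68-5-11 | buffer or medium = DMEM plus 5-aza-dC sensitizer | doses = single-point pinned compound dosing | times = 3-day compound exposure, then 15 min fixation at room temperature | benchmarks = positive control ellipticine, 6 µM final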
CaV13 FRET inh: Disruptors of the CACNA1D IQ motif to Ca2+-dependent inactivation inhibitor domain association, primary screening, Förster resonance energy transfer in intact living …; HEK cells, CFP/YFP FRET ICDI-IQ, plate reader, 10 min; percent FRET-ratio fall versus neutral wells; inhibition, % at 12.3 µM; 0.098% of 340,000 active; AID 743397;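 active = mean replicate inhibition of at least 30% and at least 1% of replicates passing that level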;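 also: 0% = median of the neutral control wells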
TROY signal inh: inhibitors of TROY-driven NF-kB signaling, primary screen, Q293 LMP1-TROYcd cells, NF-kB luciferase, uHTS | AID 1347056, 2019 | Q293 LMP1-TROYcd NF-kB luciferase reporter, 4 h | 0.98% of 360,000 active | inhibition, % at 10 µM;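 active = compounds whose plate-normalised and pattern-corrected inhibition of the luciferase reporter signal at the single screening dose is 50% or more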
Numbers without * were called inactive; . = not tested or not shown. Hits are enriched below; roughly 2% of the tested compounds scored in any of these assays.

SMILES	LGR2 inh	TWEAK-Fn14 inh	Xi reactivation	CaV13 FRET inh	TROY signal inh
CCOC(=O)c1c(NC(=S)N2CCOCC2)sc2c1CCN(C(=O)OCC)C2	63*	9	0	-5	13
C[C@@H]1CN([C@H](C)CO)C(=O)c2cc(N(C)C)ccc2O[C@@H]1CN(C)S(=O)(=O)c1ccc(F)cc1	-5	.	0	.	.
CC(C)NC(=O)N1C[C@@H]2[C@H](c3ccccc31)[C@H](CO)N2Cc1ccc(Cl)cc1	29	.	0	.	.
CC(C)C#Cc1cnc2c(c1)C(=O)N([C@@H](C)CO)C[C@@H](C)[C@@H](CN(C)C(=O)Cc1ccncc1)O2	8	.	-1	.	.
O=C(Nc1ccc(S(=O)(=O)N2CCCCC2)cc1)c1ccc(CN2CCOCC2)cc1	.	68*	.	.	53*
O=[N+]([O-])c1ccc(-c2nc(Nc3cccc(O)c3)c3ccccc3n2)cc1	-4	80*	0	-4	82*
CN1CCc2c(sc(/N=C/c3c[nH]c4ccccc34)c2C#N)C1	13	-17	1	-4	-2
CC(C)NC(=O)Nc1cccc2c1O[C@H](CN(C)Cc1ccncc1)[C@H](C)CN([C@H](C)CO)C2=O	6	.	0	.	.
Cc1cccc(NC(=S)NC(=O)Cc2ccccc2)c1C	-9	-17	0	-1	-1
Cc1cc(C)n(C(=O)/C(C#N)=N\Nc2ccccc2[N+](=O)[O-])n1	-17	14	0	-2	1
C[C@@H]1CN([C@H](C)CO)S(=O)(=O)c2ccc(C#Cc3ccccc3F)cc2O[C@@H]1CN(C)C(=O)Cc1ccccc1	10	50*	0	-5	30
CCOC(=O)C1=C(N)Oc2cc(C)n(C)c(=O)c2C1c1ccncc1 (configuration not stated)	.	-10	.	-4	9
C[C@H]1CN([C@@H](C)CO)C(=O)c2cc(C3=CCCCC3)cnc2O[C@@H]1CN(C)Cc1cccnc1	-6	.	1	.	.
CCCCc1ccc(NC(=O)CSc2nc(=O)n(CCN(C)C)c3c2CCC3)cc1	6	15	0	-5	10
COc1ccc(C(=O)/C=C/Sc2nc3ccccc3o2)cc1	0	61*	1	-5	37
CCC(=O)NNC(=O)Cc1c(C)n(C(=O)c2ccc(Cl)cc2)c2ccc(OC)cc12	16	56*	0	-2	-11
Cc1ccc(S(=O)(=O)N(C)C[C@H]2OCCCC[C@H](C)Oc3ccc(NC(=O)C4CCCCC4)cc3C(=O)N([C@@H](C)CO)C[C@@H]2C)cc1	-21	.	0	.	.
O=C(Nc1cccc([N+](=O)[O-])c1)c1ccc2ccccc2c1O	-67	53*	0	-4	21
CCC(C)(C)NC(=O)CN(C(=O)CCC(=O)Nc1nccs1)c1ccc2c(c1)OCCO2	-1	64*	0	-6	52*
CC(C)CNc1ncnc2c1ncn2[C@H]1CN(Cc2ccc(-c3ccccc3)cc2)C[C@@H](CO)O1	15	51*	0	-11	28
Cc1ccc(C(=O)c2c(C)oc3c2C(=O)C(=O)c2ccccc2-3)cc1	.	54*	.	.	29
N#CCSc1n[nH]c2nc3c(c(=O)n12)C1(CCCCC1)Cc1ccccc1-3	-11	-9	0	-6	50*
Cc1n[nH]c(C)c1CCc1nc2c3ccccc3nc(SCC(=O)Nc3ccccc3F)n2n1	.	28	.	-6	-10
N#CC1=C(N)N(c2ccc(Oc3ccccc3)cc2)C(=O)C1	.	88*	.	.	.
O=C(O)c1cccc(N/N=C/c2ccc(F)c(F)c2)c1	-68	-20	0	-3	-77
SMILES	LGR2 inh	TWEAK-Fn14 inh	Xi reactivation	CaV13 FRET inh	TROY signal inh
CC(=O)N(C)C[C@H]1Oc2cc(C#CC3CC3)ccc2S(=O)(=O)N([C@@H](C)CO)C[C@H]1C	-2	.	-1	.	.
CS(=O)(=O)n1nc(OC(=O)c2cc(Br)ccc2Cl)cc1N	-8	8	0	-3	5
N#Cc1ccc(-c2ccc3c(c2)[C@H]2[C@H](CCN2S(=O)(=O)c2ccccc2F)[C@H](CO)N3)cc1	11	.	0	.	.
CC=Cc1ccc2n(c1=O)C[C@H]1[C@H](CO)[C@@H](C(=O)N3CCc4ccccc4C3)N[C@@H]21 (mixture of isomers)	0	.	0	.	.
Cc1cc2cc(CNC(=O)c3ccco3)ccc2n1C	9	9	0	56*	-11
COc1ccc(-c2sc3ccc(N4CCOCC4)cc3c2C#CCO)cc1	32	90*	0	-5	54*
COc1ccc(NS(=O)(=O)c2cccc(C(=O)Nc3ccccc3C(=O)O)c2)cc1	4	4	0	4	20
